# Assay results reported in paper PMC10824272 (Biomedicine & pharmacotherapy = Biomedecine & …, 2023).
# Values joined by “and” are separate entries in the source; they are usually repeats but may differ in a detail not shown here. Identical values can stand only once.
# Experiments:
# SW480^cld1 cells [1] = assay: Cell viability; type: cell-based, human
# Procedure, shortened: (§1)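 Claudin-1-overexpressing SW480cld1 and SW620 cells grown in RPMI with 10% FBS and exposed for 72 hours to a range of test compound concentrations. Viability measured by PrestoBlue reagent. EC50 calculated from the concentration–viability data.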
# SW620 cells [2] = assay: Cell viability; type: cell-based, human
# Procedure, shortened: as §1
# normal IEC-6 cells = assay: Cell viability; type: cell-based; details: 72 hours
# Procedure, shortened: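 Cells maintained in RPMI plus 10% FBS. Viability read with PrestoBlue reagent per kit protocol after 72 h exposure to test compound.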
# SW480 cells = assay: Cell viability; type: cell-based, human; details: even at 25μM
# SW480^cld1 cells [3] = assay: Anoikis-induced apoptosis assay; type: cell-based; details: claudin-1 overexpressed SW480^cld1
# Procedure, shortened: (§2)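 Anoikis induced by plating cells on poly-HEMA-coated culture plates. Apoptosis quantified with a cell death detection ELISA. Parental lines were cultured in RPMI with 10% FBS. Claudin-1-overexpressing SW480 and claudin-1-knockdown SW620 derivatives were used.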
# SW620 cells [4] = assay: Anoikis-induced apoptosis assay; type: cell-based; details: claudin-1 overexpressed SW620
# HCT116 cells = assay: Anoikis-induced apoptosis assay; type: cell-based, human; details: claudin-1 deficient HCT116
# SW620^1C cells = assay: Anoikis-induced apoptosis assay; type: cell-based, human; details: claudin-1 knockdown SW620^1C
# Procedure, shortened: as §2
# SW620 cells [5] = assay: Transwell matrigel invasion assay; type: cell-based, human; details: PDS-0330 25μM; P < 0.0001 vs control and 20A
# [6] = test system: SW480^cld1 xenograft tumor; assay: Subcutaneous xenograft tumor study; type: in vivo, athymic nude mice
# Procedure, shortened: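 Cells implanted subcutaneously in athymic nude mice, n = 5 per group, vehicle controls. For SW480cld1 with I-6, once-weekly dosing started 10 days after implantation, once tumors were palpable, for two weeks. Caliper volume over time, formula […]. Ki67 and cleaved PARP by IHC. Behavior and body weight monitored.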
# SW620 xenograft tumor = assay: Subcutaneous xenograft tumor study; type: in vivo, athymic nude mice
# [7] = test system: claudin-1 overexpressed PDX tumor; assay: Chemo-resistant patient-derived xenograft; type: in vivo, athymic nude mice
# Procedure, shortened: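 Chemo-resistant PDX tumor fragments (~2mm3) implanted subcutaneously in 6-week-old athymic nude mice. Once tumors were palpable, dosed once weekly for four weeks (n=5 mice/group), vehicle controls included. Caliper volume from […], tracked over time. Tumor sections stained by IHC for Ki67 and cleaved PARP.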
# [8] = Metabolic stability, phase I; type: in vitro ADME, human
# Procedure, shortened: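 Phase I stability in human liver microsomes (20 mg/ml stock), 100 mM potassium phosphate pH 7.4, 10 mM MgCl2, 2 mM NADPH. Mix pre-incubated 10 min at 37 °C. Output is percent parent remaining per time point. Elimination rate constant taken from first-order plot of ln area ratio versus time.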
# human claudin-1 = target: T1, human claudin-1 (Homo sapiens, UniProt O95832); assay: Microscale thermophoresis; type: binding
# T1 sequence (O95832 1-211): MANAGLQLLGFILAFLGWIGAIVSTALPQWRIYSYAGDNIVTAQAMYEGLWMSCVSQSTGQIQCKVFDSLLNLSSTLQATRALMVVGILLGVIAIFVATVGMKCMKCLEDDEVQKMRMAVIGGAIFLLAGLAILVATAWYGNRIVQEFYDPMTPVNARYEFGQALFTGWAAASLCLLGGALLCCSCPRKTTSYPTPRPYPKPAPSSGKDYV
# [9] = test system: trypsinized human claudin-1; assay: Microscale thermophoresis; type: binding; details: 25 °C, at concentrations shown to bind wild-type claudin-1
# Procedure, shortened: (§3)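 Microscale thermophoresis at 25 °C with 1 μM Cy3-labeled, detergent-purified claudin (human claudin-19, mouse claudin-4 or trypsinized human claudin-1) in HEPES pH 7.4/100 mM NaCl buffer. Test compound dissolved in DMSO and titrated from 135 μM to 4.1 nM. Affinity derived from duplicate acquisitions.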
# mouse claudin-4 = target: T2, mouse claudin-4 (Mus musculus, UniProt O35054); assay: Microscale thermophoresis; type: binding; details: 25 °C, duplicate acquisitions
# T2 sequence (O35054 1-210): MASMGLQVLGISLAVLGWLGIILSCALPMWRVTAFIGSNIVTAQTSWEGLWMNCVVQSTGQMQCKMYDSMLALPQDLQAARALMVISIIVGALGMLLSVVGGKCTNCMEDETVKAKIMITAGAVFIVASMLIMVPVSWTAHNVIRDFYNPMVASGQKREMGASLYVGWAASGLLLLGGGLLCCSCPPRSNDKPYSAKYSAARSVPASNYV
# Procedure, shortened: as §3
# [10] = Drug toxicity in xenograft mice; type: in vivo
# Procedure, shortened: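 Body weight recorded during treatment. BUN determined colorimetrically in plasma and kidney tissue lysate by kit protocol. Mice sacrificed at day 25; AST activity measured in plasma and liver homogenate, followed up to 60 min at regular intervals. n=5 mice/group, means ± SEM.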
# [11] = PDS-0330 5mg/Kg and 10mg/Kg vs vehicle
# [12] = PDS-0330 5mg/kg and 10mg/kg once/week for four weeks
structure (smiles),measurement,setting,value
"O=C(NC(=S)Nc1ccc(-c2nc3ccccc3o2)cc1)c1ccc2ccccc2c1 [PDS-0330, N-((4-(benzo[d]oxazol-2-yl)phenyl)carbamothioyl)-2-naphthamide]",EC50,"SW480^cld1 cells [1]; Homo sapiens, 72 h, read-out: EC50, cell viability",8.4 µM
same,"CI index, % cell survival in combination with 5-FU",SW480^cld1 cells [1]; PDS-0330 with 5-FU (5μM),< 1
same,EC50,"SW620 cells [2]; Homo sapiens, SW-620, 72 h, read-out: EC50, cell viability",9.3 µM
same,"CI index, % cell survival in combination with 5-FU",SW620 cells [2]; PDS-0330 with 5-FU (5μM),< 1
same,effect with oxaliplatin on cell survival,SW620 cells [2]; PDS-0330 with oxaliplatin (1μM),synergistic effect
same,effect on cell growth/survival,normal IEC-6 cells,no effect
same,impact on SW480 cells,SW480 cells,no significant impact
same,resistance to anoikis,SW480^cld1 cells [3],dramatically reduced the resistance to anoikis
same,resistance to anoikis,SW620 cells [4],dramatically reduced the resistance to anoikis
same,resistance to anoikis,HCT116 cells,not affecting
same,resistance to anoikis,SW620^1C cells,not affecting
same,cell invasion,SW620 cells [5],significantly inhibited
same,"apoptosis in tumors (cleaved PARP, BclxL, survivin)",[6]; PDS-0330 5mg/Kg and 10mg/Kg,increase in apoptosis
same,proliferation in tumors (Ki67),[6]; PDS-0330 5mg/Kg and 10mg/Kg,reduced proliferation
same,tumor volume and weight,[6]; [11],significant reduction
same,"apoptosis in tumors (cleaved PARP, BclxL, survivin)",SW620 xenograft tumor; PDS-0330 5mg/Kg and 10mg/Kg,increase in apoptosis
same,proliferation in tumors (Ki67),SW620 xenograft tumor; PDS-0330 5mg/Kg and 10mg/Kg,reduced proliferation
same,tumor volume and weight,SW620 xenograft tumor; [11],significant reduction
same,"tumor volume, combination with 5-FU",SW620 xenograft tumor; PDS-0330 and 5-FU in combination vs either alone,substantial reduction
same,"apoptosis in tumors (cleaved PARP, Bcl-xL, survivin)",[7]; PDS-0330 5mg/kg and 10mg/kg,increase in apoptosis
same,proliferation in tumors (Ki67),[7]; PDS-0330 5mg/kg and 10mg/kg,decreased proliferation
same,mean tumor volume and tumor weight,[7]; [12],significantly reduced
same,primary tumor growth,[7]; [12],reduced primary tumor growth in a statistically significant manner
same,drug remaining after 60 min,"[8]; HLM, phase I metabolism, 60 min",90%
same,metabolism in the presence of HLM,[8]; phase I,< 15%
same,Hill coefficient,human claudin-1; 37°C,~ 5 and 4.5
same,Kd,"human claudin-1; binding affinity, 37°C, fit to Hill-Langmuir equation",44.9 ± 5.6 µM
same,Kd,"human claudin-1; equilibrium dissociation constant (Kd), Cy3-labeled human claudin-1, 25 °C, eight independent acquisitions",22.9 ± 3 µM
same,"binding affinity to other claudin subtypes, fold lower than claudin-1",human claudin-1; human claudin-19 and mouse claudin-4 vs human claudin-1,~ 4 fold
same,binding to trypsinized and labeled claudin-1,[9],no detectable binding
same,Kd,mouse claudin-4,92.1 µM and ≥ 100 µM
same,body weight among groups at the end of treatment,"[10]; PDS-0330 5mg/Kg and 10mg/Kg, SW620 and SW480^cld1 implanted mice",no statistically significant differences
same,urea nitrogen (BUN) level,[10]; kidney tissue and plasma of treated mice,not affected
same,aspartate transaminase (AST) levels,"[10]; plasma and liver homogenate, day 25",not affected
